Laboratory results: ChEMBL document CHEMBL1148447, “Structure-activity study on a novel series of macrocyclic inhibitors of the hepatitis C virus NS3 protease leading to the discovery of BILN 2061” (J Med Chem, 2004)

Tests used:
Hepatitis C virus = test: Inhibition of hepatitis C virus in a cell based HCV replicon assay.; format: functional, organism-based, Hepacivirus hominis
[1] = Inhibitory concentration against hepatitis C virus NS3 protease; design: species or system Hepacivirus hominis
[2] = Vss was determined; format: ADME, organism-based; conditions: rat, in vivo; read-out: Vss
How it was run: (§1)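 Rats received an intravenous bolus of 5 mg/kg in PEG400/water (70:30). Half-life, Vss and plasma clearance were taken from plasma levels. Bioavailability was derived by comparison with oral gavage dosing at 20 mg/kg in the same vehicle.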

[3] = Half-life period in rats after intravenous administration at 5 mg/kg; format: ADME, organism-based; design: dose 5 mg/kg, route intravenous; conditions: rat, in vivo; how it was run: as §1
[4] = Area under the plasma concentration-time curve in rats after oral administration at 20 mg/kg; format: ADME, organism-based; design: dose 20 mg/kg, route oral; conditions: rat
How it was run: (§2)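 Rats dosed by oral gavage at 20 mg/kg in PEG400/water (70:30). Cmax and AUC0-∞ were taken from the plasma concentration–time profile.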

[5] = Maximum plasma concentration in rats after oral administration at 20 mg/kg; format: ADME, organism-based; design: dose 20 mg/kg, route oral; conditions: rat; how it was run: as §2
Rattus norvegicus [6] = test: Bioavailability in rat (dose 5 mg/kg i.v.); format: functional, organism-based; how it was run: as §1
Rattus norvegicus [7] = test: Plasma clearance after intravenous administration at 5 mg/kg in rats; format: functional; how it was run: as §1
[8] = Area under the plasma concentration-time curve in rats following oral administration at 20 mg/kg; format: ADME, organism-based; design: dose 20 mg/kg, route oral; conditions: rat; how it was run: as §2
[9] = Maximum plasma concentration in rats following oral administration at 20 mg/kg; format: ADME, organism-based; design: dose 20 mg/kg, route oral; conditions: rat; how it was run: as §2
[10] = Area under the plasma concentration-time curve in rats after oral administration at 25 mg/kg; format: ADME, organism-based; design: dose 25 mg/kg, route oral; conditions: rat, read-out: AUC 0-infinity
Rattus norvegicus [11] = test: Bioavailability from rat plasma at a single oral dose of 25 mg/kg; format: ADME, organism-based; conditions: in vivo
[12] = Half-life from rat plasma at a single oral dose of 25 mg/kg; format: ADME, organism-based; design: dose 25 mg/kg, route oral

Row | SMILES | EC50 (Hepatitis C virus) | IC50 [1] | other results
1 | COc1ccc2c(O[C@@H]3C[C@H]4C(=O)N[C@]5(C(=O)O)C[C@H]5/C=C\CCCCC[C@H](NC(=O)OC(C)(C)C)C(=O)N4C3)cc(-c3csc(N)n3)nc2c1 | 3.2 nM | 5.5 nM | 
2 | COc1ccc2c(O[C@@H]3C[C@H]4C(=O)N[C@]5(C(=O)O)C[C@H]5/C=C\CCCCC[C@H](NC(=O)OC5CCCC5)C(=O)N4C3)cc(-c3csc(NC(C)C)n3)nc2c1 [CILUPREVIR] |  | 3 nM | Vd [2]: 1 L/kg; half-life [3]: 78 min; AUC [4]: 12.5 µM·h; Cmax [5]: 2500 nM; bioavailability (Rattus norvegicus [6]): 42%; C1 (Rattus norvegicus [7]): 13 mL/min/kg
3 | CCNc1nc(-c2cc(O[C@@H]3C[C@H]4C(=O)N[C@]5(C(=O)O)C[C@H]5/C=C\CCCCC[C@H](NC(=O)OC5CCCC5)C(=O)N4C3)c3ccc(OC)cc3n2)cs1 | 1 nM | 2.9 nM | AUC [8]: 7.2 µM·h; Cmax [9]: 1000 nM
4 | COc1ccc2c(O[C@@H]3C[C@H]4C(=O)N[C@]5(C(=O)O)C[C@H]5/C=C\CCCCC[C@H](NC(=O)OC(C)(C)C)C(=O)N4C3)ccnc2c1 | 1200 nM | 24 nM | 
5 | COc1ccc2c(O[C@@H]3C[C@H]4C(=O)N[C@]5(C(=O)O)C[C@H]5/C=C\CCCCC[C@H](NC(=O)OC(C)(C)C)C(=O)N4C3)cc(-n3cccc3)nc2c1 | 9.5 nM | 5.1 nM | 
6 | COc1ccc2c(O[C@@H]3C[C@H]4C(=O)N[C@]5(C(=O)O)C[C@H]5/C=C\CCCCC[C@H](NC(=O)OC5CCC5)C(=O)N4C3)cc(-c3csc(NC(C)=O)n3)nc2c1 | 0.6 nM | 2.8 nM | 
7 | COc1ccc2c(O[C@@H]3C[C@H]4C(=O)N[C@]5(C(=O)O)C[C@H]5/C=C\CCCCC[C@H](NC(=O)OC(C)(C)C)C(=O)N4C3)cc(-n3cc(C)cn3)nc2c1 | 20 nM | 22 nM | 
8 | COc1ccc2c(O[C@@H]3C[C@H]4C(=O)N[C@]5(C(=O)O)C[C@H]5/C=C\CCCCC[C@H](NC(=O)OC(C)(C)C)C(=O)N4C3)cc(-c3nnc(C)o3)nc2c1 | 200 nM | 12 nM | 
9 | COc1ccc2c(O[C@@H]3C[C@H]4C(=O)N[C@]5(C(=O)O)C[C@H]5/C=C\CCCCC[C@H](NC(=O)OC5CCCC5)C(=O)N4C3)cc(-n3cccn3)nc2c1 | 1.1 nM | 2.2 nM | 
10 | COc1ccc2c(O[C@@H]3C[C@H]4C(=O)N[C@]5(C(=O)O)C[C@H]5/C=C\CCCCC[C@H](NC(=O)OC5CCCC5)C(=O)N4C3)cc(-c3csc(N)n3)nc2c1 | 1.6 nM | 3.5 nM | 
11 | COc1ccc2c(O[C@@H]3C[C@H]4C(=O)N[C@]5(C(=O)O)C[C@H]5/C=C\CCCCC[C@H](NC(=O)OC(C)(C)C)C(=O)N4C3)cc(-n3cccn3)nc2c1 | 3.9 nM | 5.5 nM | 
12 | COc1ccc2c(O[C@@H]3C[C@H]4C(=O)N[C@]5(C(=O)O)C[C@H]5/C=C\CCCCC[C@H](NC(=O)OC5CCCC5)C(=O)N4C3)cc(-c3csc(NC(C)=O)n3)nc2c1 | 0.4 nM | 2.5 nM | 
13 | COc1ccc2c(O[C@@H]3C[C@H]4C(=O)N[C@]5(C(=O)O)C[C@H]5/C=C\CCCCC[C@H](NC(=O)OC(C)(C)C)C(=O)N4C3)cc(-n3ccnc3)nc2c1 | 13 nM | 4.7 nM | 
14 | COc1ccc2c(O[C@@H]3C[C@H]4C(=O)N[C@]5(C(=O)O)C[C@H]5/C=C\CCCCC[C@H](NC(=O)OC(C)(C)C)C(=O)N4C3)cc(-c3ccccc3)nc2c1 | 77 nM | 11 nM | AUC [10]: 0.2 µM·h; F (Rattus norvegicus [11]): 2%; half-life [12]: 24 min
15 | COc1ccc2c(O[C@@H]3C[C@H]4C(=O)N[C@]5(C(=O)O)C[C@H]5/C=C\CCCCC[C@H](NC(=O)N[C@H](C)C(C)(C)C)C(=O)N4C3)cc(-c3csc(NC(C)=O)n3)nc2c1 | 20 nM | 1.4 nM | 
16 | CNc1nc(-c2cc(O[C@@H]3C[C@H]4C(=O)N[C@]5(C(=O)O)C[C@H]5/C=C\CCCCC[C@H](NC(=O)OC5CCCC5)C(=O)N4C3)c3ccc(OC)cc3n2)cs1 | 0.8 nM | 2.5 nM | 
17 | CNc1nc(-c2cc(O[C@@H]3C[C@H]4C(=O)N[C@]5(C(=O)O)C[C@H]5/C=C\CCCCC[C@H](NC(=O)OC(C)(C)C)C(=O)N4C3)c3ccc(OC)cc3n2)cs1 | 6 nM | 6.4 nM | 
18 | COc1ccc2c(O[C@@H]3C[C@H]4C(=O)N[C@]5(C(=O)O)C[C@H]5/C=C\CCCCC[C@H](NC(=O)OC(C)(C)C)C(=O)N4C3)cc(-n3cnc(C)c3)nc2c1 | 39 nM | 14 nM | 
19 | COc1ccc2c(O[C@@H]3C[C@H]4C(=O)N[C@]5(C(=O)O)C[C@H]5/C=C\CCCCC[C@H](NC(=O)OC5CCCC5)C(=O)N4C3)cc(-n3ccc(C)n3)nc2c1 | 1.2 nM | 2.2 nM | 
20 | C=C[C@@H]1C[C@]1(NC(=O)C1CC(Oc2ccnc3ccccc23)CN1C(=O)[C@@H](NC(=O)[C@@H](NC(C)=O)c1ccccc1)C(C)C)C(=O)O (single isomer, unassigned) |  | 170 nM | 
21 | COc1ccc2c(O[C@@H]3C[C@H]4C(=O)N[C@]5(C(=O)O)C[C@H]5/C=C\CCCCC[C@H](NC(=O)OC5CCCC5)C(=O)N4C3)cc(-n3cccc3)nc2c1 | 3.4 nM | 3.6 nM | 
22 | COc1ccc2c(O[C@@H]3C[C@H]4C(=O)N[C@]5(C(=O)O)C[C@H]5/C=C\CCCCC[C@H](NC(=O)OC(C)(C)C)C(=O)N4C3)cc(-c3csc(NC(C)=O)n3)nc2c1 | 4.5 nM | 4.8 nM | half-life [3]: 48 min; AUC [4]: 0.3 µM·h; bioavailability (Rattus norvegicus [6]): 8%; Cmax [9]: 300 nM
23 | C=C[C@@H]1C[C@]1(NC(=O)[C@@H]1C[C@@H](Oc2cc(-c3ccccc3)nc3ccccc23)CN1C(=O)[C@@H](NC(=O)[C@@H](NC(=O)[C@@H](CCC(=O)O)NC(=O)[C@H](CC(=O)O)NC(C)=O)c1ccccc1)C(C)(C)C)C(=O)O | 1900 nM | 0.5 nM | 
24 | C=C[C@@H]1C[C@]1(NC(=O)C1CC(Oc2cc(-c3ccccc3)nc3ccccc23)CN1C(=O)[C@@H](NC(=O)[C@@H](NC(C)=O)c1ccccc1)C(C)C)C(=O)O (single isomer, unassigned) |  | 13 nM | 
25 | COc1ccc2c(O[C@@H]3C[C@H]4C(=O)N[C@]5(C(=O)O)C[C@H]5/C=C\CCCCC[C@H](NC(=O)OC(C)(C)C)C(=O)N4C3)cc(-n3ccc(C)n3)nc2c1 | 4 nM | 3 nM | 
